# Sampled rows, rich in hits. Any-hit rate of the full collection: about 4.1%.
# MEKK2 WT-MEK5: raises or lowers MEK5 binding to wildtype human MEKK2 PB1 domain; Q9Y2U5; bead flow cytometry, Alexa488-MEK5 binding to MEKK2 WT; actives lie on both sides; binding response (% of control), % at 10 µM; 290,000 tested, 1.1% active; AID 1531; in the data active = binding response below about 67% or above about 130%
# T cruzi inh: blocks replication of Trypanosoma cruzi. T. cruzi beta-gal in NIH3T3, luminescence, 90 h. inhibition, % (test concentration not listed). 300,000 tested, 1.4% active. AID 1885;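 active = mean inhibition across valid replicates above about 55%, limit read from the data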;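 also: signal also drops with host cell toxicity which is not excluded here; 0% = plate median of DMSO wells and 100% = zero luminescence signal; higher percent means less beta-gal luminescence so fewer parasites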
#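 compound dosing = single 50 nL compound addition per well in DMSO | material = NIH/3T3 host cells with β-galactosidase reporter T. cruzi | input = 5,000 host fibroblasts per well | timing = ≥90 h infection period, 3 h prior cell attachment | read-out basis = percent inhibition of parasite-derived β-gal signal | detection = GalScreen β-gal luminescence, detergent lysis, 60 min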
# MEKK3 PB1 HTS: modulators (inhibitors or enhancers) of MEK5 binding to human MEKK3 PB1 domain; Q99759; bead-based flow cytometry, Alexa488-MEK5 binding to MEKK3; actives lie on both sides; 0 = blocked by unlabeled MEK5, 100 = vehicle; binding response (% of control), % at 10 µM; 290,000 tested, 1.4% active; AID 1529;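 active = binding response more than 3 SD above or below the average of its plate-row segment, actives on both sides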;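 also: Alexa488 bead fluorescence after subtracting the streptavidin-only scavenger bead signal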
# Target sequence (Q99759 whole entry, looked up, the tested form may be a part): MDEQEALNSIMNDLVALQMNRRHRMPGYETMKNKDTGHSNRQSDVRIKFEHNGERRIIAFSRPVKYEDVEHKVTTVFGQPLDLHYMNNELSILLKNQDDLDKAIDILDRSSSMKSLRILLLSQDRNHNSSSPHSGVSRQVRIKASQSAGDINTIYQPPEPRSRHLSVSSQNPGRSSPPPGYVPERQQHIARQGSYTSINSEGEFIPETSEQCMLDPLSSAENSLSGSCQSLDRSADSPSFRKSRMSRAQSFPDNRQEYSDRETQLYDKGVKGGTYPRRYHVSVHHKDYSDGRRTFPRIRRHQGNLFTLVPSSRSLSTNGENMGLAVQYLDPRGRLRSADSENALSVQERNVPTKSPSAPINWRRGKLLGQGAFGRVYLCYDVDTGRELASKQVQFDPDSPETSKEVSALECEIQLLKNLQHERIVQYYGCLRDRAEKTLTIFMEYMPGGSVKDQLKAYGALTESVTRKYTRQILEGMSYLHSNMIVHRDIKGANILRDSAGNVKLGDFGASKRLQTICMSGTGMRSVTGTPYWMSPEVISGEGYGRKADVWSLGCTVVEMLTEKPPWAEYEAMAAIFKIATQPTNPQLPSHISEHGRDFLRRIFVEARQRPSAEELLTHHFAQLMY
# DNA FID counter-1: displaces DNA intercalator in HCV helicase counter-screen; DNA fluorescent intercalator displacement, fluorescence; AID 1845; 290,000 tested, 0.17% active; inhibition, % at 7.9 µM;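 also: 0% = vehicle and 100% = reference compound; higher means more ethidium bromide displaced from hairpin DNA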
# HCV NS3 hel inh: HCV NS3 helicase inhibition; NS3 helicase DNA unwinding, Cy5 molecular beacon fluorescence; inhibition, % at 10.9 µM; 290,000 tested, 0.56% active;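 active = inhibition above the mean of all tested compounds plus 3 SD, set per campaign, cut at about 35% in these data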;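 also: 0% = DMSO wells and 100% = thioflavine S control wells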
#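 Compound dosing – single dose, 10.9 µM nominal final, DMSO 0.8% final · System – NS3 helicase fragment of HCV · Buffer or medium – MOPS pH 6.5, MgCl2, DTT, Tween20, BSA · Signal – Cy5 beacon fluorescence read at start and 1 h · Also added – annealed dual-labelled DNA beacon duplex, ATP-started · Schedule – 1 h at 25 °C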
# MEKK2 mut-MEK5: signal of MEK5 binding to mutant human MEKK2 PB1 domain; bead flow cytometry, Alexa488-MEK5 binding to MEKK2 mutant; percent response, % at 10 µM; 290,000 tested, 0.35% active; AID 1530; in the data active = percent response above about 24%, passing the limit was not always enough
# NS3 hel confirm: HCV NS3 helicase inhibition, confirmation assay | shares compounds with HCV NS3 hel inh | NS3 helicase DNA unwinding, Cy5 molecular beacon fluorescence | inhibition, % at 10.9 µM | 1,600 tested, 31% active;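 active = inhibition above the mean of all tested compounds plus 3 SD, cutoff set per campaign, cut at about 36% in these data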
# DNA FID counter-2: counter-screen for HCV NS3 helicase inhibitors: DNA intercalator displacement; shares compounds with HCV NS3 hel inh; DNA fluorescent intercalator displacement, fluorescence; inhibition, % at 7.9 µM; 1,600 tested, 4% active; AID 1945;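 also: 0% = vehicle and 100% = reference compound; higher means more displacement of ethidium bromide from the DNA hairpin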
# DNA FID DR: displaces fluorescent intercalator from DNA, HCV helicase counter-screen; 120 tested, under 10 active; AID 2172; fluorescent intercalator displacement from DNA, fluorescence; shares compounds with HCV NS3 hel inh; IC50, µM; call rule not given here
# * hit, by the source's call; · = no result given. Rule as the data show it, unless noted: active = inhibition above about 37%; inactive = the rest.
SMILES,MEKK2 WT-MEK5,T cruzi inh,MEKK3 PB1 HTS,DNA FID counter-1,HCV NS3 hel inh,MEKK2 mut-MEK5,NS3 hel confirm,DNA FID counter-2,others
CC1(C)Cc2c(cnn2-c2ccc(F)cc2)C(NC(=O)c2ccc(=O)oc2)C1 (stereo not drawn),102,-9,97,-33,-1,5,·,·,
CCOC(=O)CC(=O)CSc1nc(-c2ccc3c(c2)OCO3)cc(C(F)(F)F)c1C#N,98,-13,100,-7,37*,7,-2,1,
COC(=O)c1cc(C(=O)N2CCOCC2)cc([N+](=O)[O-])c1,102,-5,106,-3,1,2,·,·,
N=c1c(S(=O)(=O)c2ccc(Cl)cc2)cc2c(=O)n3ccccc3nc2n1Cc1ccco1,91,17,99,8,45*,-5,70*,48*,
CCOc1cc(/C=C2/C(=O)NN(c3cccc(Cl)c3)C2=O)ccc1O,105,-1,104,-4,37*,4,64*,-4,
COc1ccc(C(CC(=O)N2CCCC2)c2c(O)cc(OC)cc2OC)cc1 (stereo not drawn),97,-6,95,·,·,1,·,·,
COc1cccc(CNCc2cccnc2)c1OCc1ccccc1,97,-4,105,18,10,-5,·,·,
O=C(N/N=C/c1c(O)ccc2ccccc12)c1ccc(CO)nc1,96,9,95,-12,39*,3,7,-1,
COc1ccc(CN(C(=O)Cc2c[nH]c3ccccc23)C(C(=O)NC2CCCCC2)c2ccc(C)o2)cc1 (stereo not drawn),87,36,99,89*,65*,-4,11,-22,
C/C=C\C(=O)Nc1cccc(C2=NOC3(C2)C[C@H](C(N)=O)N(C(=O)Cc2ccc([N+](=O)[O-])cc2)C3)c1 (stereo partly drawn),90,-16,85,·,·,4,·,·,
O=C(O)c1cc([N+](=O)[O-])cc([N+](=O)[O-])c1N1CCN(c2cccc(C(F)(F)F)c2)CC1,108,-1,108,-3,42*,6,55*,-17,
CCn1cc(C(=O)O)c(=O)c2cc(F)c(N3CCN(C(=S)NC(=O)c4ccccc4Br)CC3)cc21,97,-1,100,-5,50*,-6,12,1,
O=C(O)c1ccccc1N1C(=O)C2C3c4ccccc4C(Br)(c4ccccc43)C2C1=O (stereo not drawn),96,-19,99,-18,40*,-3,42*,-21,
O=c1[nH]c(/C=C\c2cccc(Cl)c2)nc(O)c1[N+](=O)[O-],116,-5,116,-18,36*,5,-12,1,
N#C/C(=C\c1cccs1)C(=O)NCc1ccco1,98,8,96,2,-1,0,·,·,
Cn1c(=O)c2ccccc2n(CC(=O)N2CCCc3ccccc32)c1=O,100,-11,98,-25,37*,-4,-6,-14,
CCOC(=O)CNC(=O)C1CCN(S(=O)(=O)c2ccc(-c3nn[nH]n3)cc2)CC1,99,-4,99,-4,12,5,·,·,
O=C(O)CCN1CCN(S(=O)(=O)c2ccc3ccccc3c2)CC1,96,-15,97,4,-3,4,·,·,
O=C(C(=O)N1CCCCC1)c1cn(CC(=O)N2CCCCCC2)c2ccccc12,77,36,93,-39,-9,-9,·,·,
CC1(C)Cc2c(c(-c3ccco3)[nH]c(=O)c2C#N)CS1,110,-4,107,-7,44*,6,75*,7,
Cc1ccc(C)c(S(=O)(=O)NCc2cccnc2)c1,99,-20,98,0,2,-2,·,·,
COc1ccc(-n2c(Cc3cccn3C)nnc2SCC(=O)Nc2ccc3c(c2)OCO3)cc1,98,2,101,-27,45*,2,-15,-28,
COc1ccccc1N1CCN(C(=O)c2oc3c(c2C)C(=O)CC(C)(C)C3)CC1,100,7,99,-45,3,-1,·,·,
COc1ccc(C2=NS(=O)(=O)N(C)C(C(=O)Nc3ccc(C(C)=O)cc3)=C2)cc1OC,100,4,102,2,-5,4,·,·,
Cc1nc2ccccc2n1-c1ccccc1,112,-31,108,-4,-1,11,·,·,
SMILES,MEKK2 WT-MEK5,T cruzi inh,MEKK3 PB1 HTS,DNA FID counter-1,HCV NS3 hel inh,MEKK2 mut-MEK5,NS3 hel confirm,DNA FID counter-2,others
Cc1nn(CC(=O)NCCc2ccco2)c(=O)c2nn(-c3ccccc3)c(C)c12,97,-3,99,-30,48*,1,8,-7,
O=C(Nc1ccc2c(c1)OCO2)c1cc(-c2cccc(O)c2)on1,93,4,95,-3,7,-7,·,·,
COc1ccccc1NC(=O)c1sc2nc(-c3ccco3)ccc2c1N,86,-1,102,-12,49*,-8,1,17,
COC(=O)[C@@]12CCCN1[C@H](c1ccc(-c3ccc(Cl)c(Cl)c3)cc1)[C@H]1C(=O)N(C)C(=O)[C@H]12,·,18,·,·,·,·,·,·,
CCOC(=O)/C(C(C)=O)=C1/OC(=O)c2ccccc21,94,-12,100,1,0,-5,·,·,
COc1cccc(C=O)c1OCCN1C(=O)c2ccccc2C1=O,102,-15,103,3,-2,2,·,·,
O=C(O)CC(C(=O)O)N1C(=O)/C(=C/c2ccc(-c3nc4ccccc4s3)o2)SC1=S (stereo not drawn),·,-4,·,2,67*,·,67*,-2,
COc1cccc(CN2CCN(Cc3nc4c(s3)CCCC4)CC2CCO)c1 (stereo not drawn),95,35,94,-8,6,-7,·,·,
Cc1nc2cc(NC(=O)N3CCCC3)ccc2n1C,77,-1,90,6,-10,-13,·,·,
O=C(Nc1ccccc1)[C@@H]1[C@@H]2C(=O)N(c3ccc(F)cc3)C(=O)[C@@H]2[C@H]2C=CC=NN21,75,-37,79,-6,61*,-30,-19,-7,
CC(C)NC(=O)NC(=O)CSc1nnc(-c2c[nH]c3ccccc23)o1,107,1,105,-30,10,10,·,·,
N=C1/C(=C/c2coc3ccccc3c2=O)C(=O)N=C2SC(c3ccco3)=NN12,93,11,94,-13,54*,-3,50*,50*,
COc1ccc(/C=C(/NC(=O)/C=C/c2ccccc2)C(=O)NCCCCCC(=O)O)cc1,94,15,92,-39,-1,-11,·,·,
CCCCCOc1ccc(C2C(C(=O)c3ccc(C)o3)=C(O)C(=O)N2c2cc(C)on2)cc1 (stereo not drawn),101,-1,105,-50,63*,3,162*,-39,DNA FID DR=>79
